In ChEMBL document CHEMBL4376826 (J Med Chem, 2020):
pIC50: −log10 of the molar value. ≈ marks a conversion by molar mass, not a printed value. Calls of active or inactive are those of the source. The calls are words filed in the database; no cut-off is given here.

Columns and labels:
[1] = molecular target: Cytochrome P450 1A1 (Homo sapiens, UniProt P04798); experiment: Drug metabolism assessed as human CYP1A1-mediated metabolism by measuring DHD3 formation; assay type: ADME; conditions: recombinant enzyme
[2] = Intrinsic clearance in human liver microsomes in presence of CYP2D6 inhibitor Quinidine; assay type: ADME, Microsome; conditions: with Quinidine (CYP2D6 inhibitor), read-out: CLH
[3] = Intrinsic clearance in human liver microsomes; assay type: ADME, Microsome; conditions: read-out: CLH
[4] = Half life in mouse liver S9 fraction; assay type: ADME, subcellular
Method in brief: (§1)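 Metabolic stability of the dihydrodiols measured in vitro with mouse and human liver S9 fractions and with mouse and human hepatocytes; half-life from substrate depletion.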

[5] = Kinetic aqueous solubility of the compound; assay type: physicochemical; conditions: buffer; read-out: Kinetic_solubility
[6] = molecular target: Cytochrome P450 2C19 (Homo sapiens, UniProt P33261); experiment: Drug metabolism assessed as human CYP2C19-mediated metabolism by measuring DHD3 formation; assay type: ADME; conditions: recombinant enzyme
[7] = Drug metabolism in beta-naphthoflavone/phenobarbital-induced rat liver S9 fraction assessed as compound-D2 formation at 100 ug/ml in presence of NADPH measured after 4 hrs by UV-Vis spectroscopy; assay type: ADME, subcellular; conditions: s9, 4 h
[8] = Drug metabolism in beta-naphthoflavone/phenobarbital-induced rat liver S9 fraction assessed as compound-D1 formation at 100 ug/ml in presence of NADPH measured after 4 hrs by UV-Vis spectroscopy; assay type: ADME, subcellular; conditions: s9, 4 h
[9] = Effect on microsomal protein concentrations in minipig at 500 mg/kg/day, po for 39 weeks; assay type: ADME, organism-based, Sus scrofa domesticus; conditions: pig, in vivo, 6552 h
[10] = Drug metabolism in rat plasma assessed as formation of glucuronide conjugate of dihydrodiol at 2000 mg/kg, po dosed for 28 days; assay type: ADME, organism-based; conditions: in vivo, 672 h
[11] = Induction of CYP4A enzymes in minipig assessed as increase in 12-hydroxylase activity at 500 mg/kg/day, po for 39 weeks relative to control; assay type: ADME, organism-based, Sus scrofa domesticus; conditions: pig, in vivo, 6552 h
[12] = molecular target: CYP2D6 (Homo sapiens, UniProt P10635); experiment: Drug metabolism assessed as human CYP2D6-mediated metabolism by measuring half life; assay type: ADME; conditions: human CYP2D6 enzyme
[13] = molecular target: T1, Cytochrome P450 2D6 (Homo sapiens, UniProt P10635); experiment: Drug metabolism assessed as human CYP2D6-mediated metabolism by measuring DHD3 formation; assay type: ADME; conditions: recombinant enzyme
[14] = Induction of CYP3A enzymes in minipig assessed as increase in testosterone hydroxylase activity at 500 mg/kg/day, po for 39 weeks relative to control; assay type: ADME, organism-based, Sus scrofa domesticus; conditions: pig, in vivo, 6552 h
[15] = Protein binding in human plasma assessed as bound fraction; assay type: ADME, cell-free; conditions: read-out: PPB (converted)
Method in brief: (§2)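 Binding measured in 100% plasma; reported as fraction bound.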

[16] = Half life in human liver S9 fraction; assay type: ADME, subcellular; method in brief: as §1
[17] = molecular target: CYP2B6 (Homo sapiens, UniProt P20813); experiment: Drug metabolism assessed as human CYP2B6-mediated metabolism by measuring half life; assay type: ADME; conditions: human CYP2B6 enzyme
[18] = molecular target: CYP2C9 (Homo sapiens, UniProt P11712); experiment: Drug metabolism assessed as human CYP2C9-mediated metabolism by measuring half life; assay type: ADME; conditions: human CYP2C9 enzyme
[19] = Effect on total cytochrome P450 content in minipig at 500 mg/kg/day, po for 39 weeks; assay type: ADME, organism-based, Sus scrofa domesticus; conditions: pig, in vivo, 6552 h
[20] = molecular target: T1, Cytochrome P450 2D6; experiment: Drug metabolism assessed as human CYP2D6-mediated metabolism by measuring DHD1 formation; assay type: ADME; conditions: recombinant enzyme
[21] = Protein binding in mouse plasma assessed as bound fraction; assay type: ADME, cell-free; conditions: read-out: PPB (converted); method in brief: as §2
[22] = molecular target: Cytochrome P450 3A4 (Homo sapiens, UniProt P08684); experiment: Drug metabolism assessed as human CYP3A4-mediated metabolism by measuring DHD3 formation; assay type: ADME; conditions: recombinant enzyme
[23] = molecular target: T2, Cytochrome P450 2B6 (Homo sapiens, UniProt P20813); experiment: Drug metabolism assessed as human CYP2B6-mediated metabolism by measuring DHD1 formation; assay type: ADME; conditions: recombinant enzyme
[24] = Intrinsic clearance in mouse liver S9 fraction; assay type: ADME, subcellular; conditions: read-out: CLH
[25] = molecular target: T3, Cytochrome P450 1A2 (Homo sapiens, UniProt P05177); experiment: Drug metabolism assessed as human CYP1A2-mediated metabolism by measuring DHD3 formation; assay type: ADME; conditions: recombinant enzyme
T3 sequence (P05177 whole entry): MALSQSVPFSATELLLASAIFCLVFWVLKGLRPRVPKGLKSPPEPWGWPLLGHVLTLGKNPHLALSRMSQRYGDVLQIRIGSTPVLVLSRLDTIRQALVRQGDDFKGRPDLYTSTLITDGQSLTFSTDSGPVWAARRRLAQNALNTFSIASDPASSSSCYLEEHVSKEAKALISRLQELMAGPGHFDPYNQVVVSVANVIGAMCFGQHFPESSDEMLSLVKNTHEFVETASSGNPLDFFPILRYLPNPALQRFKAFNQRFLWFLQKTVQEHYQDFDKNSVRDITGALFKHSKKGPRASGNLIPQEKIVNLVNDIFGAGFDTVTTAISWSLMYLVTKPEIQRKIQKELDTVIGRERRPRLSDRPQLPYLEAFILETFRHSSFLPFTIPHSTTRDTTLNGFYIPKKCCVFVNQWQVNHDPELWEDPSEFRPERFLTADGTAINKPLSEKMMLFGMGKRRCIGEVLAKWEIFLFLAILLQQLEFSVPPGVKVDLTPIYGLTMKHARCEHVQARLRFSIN

[26] = Drug metabolism in rat plasma assessed as formation of O-glucuronide conjugate of aromatized diol at 2000 mg/kg, po dosed for 28 days; assay type: ADME, organism-based; conditions: in vivo, 672 h
[27] = molecular target: Cytochrome P450 2C9 (Homo sapiens, UniProt P11712); experiment: Drug metabolism assessed as human CYP2C9-mediated metabolism by measuring DHD3 formation; assay type: ADME; conditions: recombinant enzyme
[28] = molecular target: CYP1A1 (Homo sapiens, UniProt P04798); experiment: Drug metabolism assessed as human CYP1A1-mediated metabolism by measuring half life; assay type: ADME; conditions: human CYP1A1 enzyme
[29] = molecular target: T3, Cytochrome P450 1A2; experiment: Drug metabolism assessed as human CYP1A2-mediated metabolism by measuring DHD1 formation; assay type: ADME; conditions: recombinant enzyme
[30] = Permeability at pH 7.4 by PAMPA; assay type: ADME; conditions: read-out: permeability
[31] = molecular target: CYP2C19 (Homo sapiens, UniProt P33261); experiment: Drug metabolism assessed as human CYP2C19-mediated metabolism by measuring half life; assay type: ADME; conditions: human CYP2C19 enzyme
[32] = molecular target: CYP1A2 (Homo sapiens, UniProt P05177); experiment: Drug metabolism assessed as human CYP1A2-mediated metabolism by measuring half life; assay type: ADME; conditions: human CYP1A2 enzyme
[33] = molecular target: T3, Cytochrome P450 1A2; experiment: Inhibition of CYP1A2 in human liver microsomes; assay type: ADME
[34] = Induction of CYP1A1/2 enzymes in male minipig assessed as increase in EROD enzyme activity at 500 mg/kg/day, po for 39 weeks relative to control; assay type: ADME, organism-based, Sus scrofa domesticus; conditions: pig, in vivo, 6552 h
[35] = test system: UDP-glucuronosyltransferases (UGTs); experiment: Drug metabolism assessed as human UGT-mediated metabolism by measuring half life for DHD3 formation; assay type: ADME, protein assay
[36] = species on record: Homo sapiens; experiment: Substrate activity at MDR4 (unknown origin)
[37] = Intrinsic clearance in human liver microsomes in presence of CYP1A inhibitor alpha-naphthoflavone; assay type: ADME, Microsome; conditions: with alpha-naphthoflavone (CYP1A inhibitor), read-out: CLH
[38] = test system: Rattus norvegicus; experiment: Effect on total cytochrome P450 content in rat at 2000 mg/kg/day, po for 28 days; assay type: ADME, organism-based; conditions: in vivo, 672 h
Method in brief: (§3)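 Rats dosed 2000 mg/kg/day by oral gavage for 28 days; liver microsomes prepared, microsomal protein concentration and total P450 content measured.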

[39] = Intrinsic clearance in human liver microsomes in presence of CYP2B6 inhibitor Ticlopidine; assay type: ADME, Microsome; conditions: with Ticlopidine (CYP2B6 inhibitor), read-out: CLH
[40] = Drug metabolism in human liver microsomes assessed as metabolite retention time incubation for 45 mins; assay type: ADME, Microsome; conditions: 0.75 h
Method in brief: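 Incubation of substrate in pooled male and female human liver microsomes for 45 min; parent and metabolite resolved by LC-MS, metabolite identified by retention time and [M+H]+ ion.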

[41] = molecular target: Cytochrome P450 2C8 (Homo sapiens, UniProt P10632); experiment: Drug metabolism assessed as human CYP2C8-mediated metabolism by measuring DHD3 formation; assay type: ADME; conditions: recombinant enzyme
[42] = Drug level in rat plasma at 2000 mg/kg, po measured after 24 hrs; assay type: ADME, organism-based; conditions: in vivo
[43] = Intrinsic clearance in human liver S9 fraction; assay type: ADME, subcellular; conditions: read-out: CLH
[44] = Induction of CYP2B enzymes in male minipig assessed as increase in PROD enzyme activity at 500 mg/kg/day, po for 39 weeks relative to control; assay type: ADME, organism-based, Sus scrofa domesticus; conditions: pig, in vivo, 6552 h
[45] = molecular target: CYP3A4 (Homo sapiens, UniProt P08684); experiment: Drug metabolism assessed as human CYP3A4-mediated metabolism by measuring half life; assay type: ADME; conditions: human CYP3A4 enzyme
[46] = Induction of CYP2E1 enzymes in minipig assessed as increase in 11-hydroxylase activity at 500 mg/kg/day, po for 39 weeks relative to control; assay type: ADME, organism-based, Sus scrofa domesticus; conditions: pig, in vivo, 6552 h
[47] = molecular target: CYP2C8 (Homo sapiens, UniProt P10632); experiment: Drug metabolism assessed as human CYP2C8-mediated metabolism by measuring half life; assay type: ADME; conditions: human CYP2C8 enzyme
[48] = test system: Rattus norvegicus; experiment: Effect on microsomal protein concentrations in rat at 2000 mg/kg/day, po for 28 days; assay type: ADME, organism-based; conditions: in vivo, 672 h; method in brief: as §3
[49] = molecular target: T2, Cytochrome P450 2B6; experiment: Drug metabolism assessed as human CYP2B6-mediated metabolism by measuring DHD3 formation; assay type: ADME; conditions: recombinant enzyme

T1 sequence (P10635 whole entry): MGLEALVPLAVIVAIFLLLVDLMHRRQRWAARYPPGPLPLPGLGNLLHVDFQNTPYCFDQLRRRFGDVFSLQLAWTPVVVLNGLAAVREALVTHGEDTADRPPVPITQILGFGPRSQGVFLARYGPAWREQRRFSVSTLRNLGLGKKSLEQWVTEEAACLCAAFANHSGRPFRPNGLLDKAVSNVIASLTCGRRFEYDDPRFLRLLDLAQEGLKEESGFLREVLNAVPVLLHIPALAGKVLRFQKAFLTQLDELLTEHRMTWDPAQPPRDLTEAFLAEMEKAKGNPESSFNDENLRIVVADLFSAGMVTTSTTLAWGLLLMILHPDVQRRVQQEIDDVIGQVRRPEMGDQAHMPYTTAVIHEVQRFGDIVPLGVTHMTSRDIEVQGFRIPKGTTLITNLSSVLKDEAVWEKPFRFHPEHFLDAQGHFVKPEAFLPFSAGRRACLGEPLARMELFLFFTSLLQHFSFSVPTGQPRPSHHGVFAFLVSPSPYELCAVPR
T2 sequence (P20813 whole entry): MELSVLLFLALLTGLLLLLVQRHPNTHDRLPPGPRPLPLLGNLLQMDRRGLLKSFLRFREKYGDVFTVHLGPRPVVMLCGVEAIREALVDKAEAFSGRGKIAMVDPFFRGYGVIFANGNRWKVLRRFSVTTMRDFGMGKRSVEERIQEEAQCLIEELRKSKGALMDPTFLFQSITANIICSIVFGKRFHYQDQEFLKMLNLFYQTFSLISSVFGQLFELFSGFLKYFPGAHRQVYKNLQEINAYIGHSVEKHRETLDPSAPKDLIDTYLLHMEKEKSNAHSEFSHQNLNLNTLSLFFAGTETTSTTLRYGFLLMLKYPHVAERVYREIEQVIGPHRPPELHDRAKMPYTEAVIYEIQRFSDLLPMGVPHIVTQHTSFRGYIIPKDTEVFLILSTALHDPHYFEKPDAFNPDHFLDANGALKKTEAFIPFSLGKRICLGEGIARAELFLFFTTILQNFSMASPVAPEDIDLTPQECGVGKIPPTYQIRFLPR
CYP3A4, sequence (P08684 whole entry): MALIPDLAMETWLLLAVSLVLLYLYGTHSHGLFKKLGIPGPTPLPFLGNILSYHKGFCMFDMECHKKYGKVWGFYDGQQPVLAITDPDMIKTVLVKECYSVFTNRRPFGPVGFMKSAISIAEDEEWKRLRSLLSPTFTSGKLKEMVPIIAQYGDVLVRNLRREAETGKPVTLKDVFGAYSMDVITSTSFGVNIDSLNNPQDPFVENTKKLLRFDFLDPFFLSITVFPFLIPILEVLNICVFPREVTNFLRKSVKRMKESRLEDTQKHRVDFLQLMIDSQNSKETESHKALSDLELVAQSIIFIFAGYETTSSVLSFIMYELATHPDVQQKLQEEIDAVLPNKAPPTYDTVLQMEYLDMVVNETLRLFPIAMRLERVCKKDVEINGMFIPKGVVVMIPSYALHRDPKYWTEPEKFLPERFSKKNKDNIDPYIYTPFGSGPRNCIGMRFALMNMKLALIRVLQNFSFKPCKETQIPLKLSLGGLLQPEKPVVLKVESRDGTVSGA
Cytochrome P450 3A4, sequence (P08684 whole entry): as above
CYP2C9, sequence (P11712 whole entry): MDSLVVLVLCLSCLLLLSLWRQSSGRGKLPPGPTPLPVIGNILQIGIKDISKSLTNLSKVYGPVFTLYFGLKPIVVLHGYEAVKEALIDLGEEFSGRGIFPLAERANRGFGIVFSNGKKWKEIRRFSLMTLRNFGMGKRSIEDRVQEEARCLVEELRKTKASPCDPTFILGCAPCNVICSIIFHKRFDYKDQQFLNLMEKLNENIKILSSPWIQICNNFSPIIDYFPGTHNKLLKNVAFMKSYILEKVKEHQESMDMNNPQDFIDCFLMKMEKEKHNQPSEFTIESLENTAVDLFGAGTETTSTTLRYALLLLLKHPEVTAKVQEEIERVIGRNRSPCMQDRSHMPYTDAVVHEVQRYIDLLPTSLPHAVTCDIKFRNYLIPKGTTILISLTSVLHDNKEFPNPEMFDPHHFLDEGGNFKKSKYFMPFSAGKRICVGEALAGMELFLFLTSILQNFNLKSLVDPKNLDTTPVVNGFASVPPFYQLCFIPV
Cytochrome P450 2C9, sequence (P11712 whole entry): as above
Cytochrome P450 2C19, sequence (P33261 whole entry): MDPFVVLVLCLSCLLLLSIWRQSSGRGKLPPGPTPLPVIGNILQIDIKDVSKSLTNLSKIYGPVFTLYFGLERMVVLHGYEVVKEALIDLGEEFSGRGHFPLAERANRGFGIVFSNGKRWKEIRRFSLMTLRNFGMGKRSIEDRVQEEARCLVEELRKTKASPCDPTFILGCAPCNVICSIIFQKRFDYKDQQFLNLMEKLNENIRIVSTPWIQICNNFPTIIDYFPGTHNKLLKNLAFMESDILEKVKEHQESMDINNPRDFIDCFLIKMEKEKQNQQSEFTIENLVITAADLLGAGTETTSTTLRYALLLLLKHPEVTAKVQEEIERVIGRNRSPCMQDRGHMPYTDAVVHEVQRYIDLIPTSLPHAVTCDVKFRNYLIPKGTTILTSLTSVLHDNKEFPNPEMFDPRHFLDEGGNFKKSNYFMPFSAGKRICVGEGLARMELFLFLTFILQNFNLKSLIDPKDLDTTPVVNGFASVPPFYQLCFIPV
CYP2C19, sequence (P33261 whole entry): as above
CYP2D6, sequence (P10635 whole entry): as the sequence (P10635 whole entry) above
Cytochrome P450 2C8, sequence (P10632 whole entry): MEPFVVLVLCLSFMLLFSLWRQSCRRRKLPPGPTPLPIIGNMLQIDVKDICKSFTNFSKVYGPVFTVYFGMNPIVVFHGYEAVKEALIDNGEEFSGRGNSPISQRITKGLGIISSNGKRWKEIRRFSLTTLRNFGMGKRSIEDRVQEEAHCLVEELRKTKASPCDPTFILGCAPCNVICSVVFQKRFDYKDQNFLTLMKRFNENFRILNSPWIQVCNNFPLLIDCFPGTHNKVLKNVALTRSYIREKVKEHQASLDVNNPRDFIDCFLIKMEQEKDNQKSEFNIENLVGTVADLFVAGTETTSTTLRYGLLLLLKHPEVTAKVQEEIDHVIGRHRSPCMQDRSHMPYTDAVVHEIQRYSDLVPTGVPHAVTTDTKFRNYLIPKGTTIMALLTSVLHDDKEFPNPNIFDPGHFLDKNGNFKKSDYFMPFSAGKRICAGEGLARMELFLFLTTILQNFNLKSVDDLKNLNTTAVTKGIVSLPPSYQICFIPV
CYP2C8, sequence (P10632 whole entry): as above
CYP2B6, sequence (P20813 whole entry): as the sequence (P20813 whole entry) above
Cytochrome P450 1A1, sequence (P04798 whole entry): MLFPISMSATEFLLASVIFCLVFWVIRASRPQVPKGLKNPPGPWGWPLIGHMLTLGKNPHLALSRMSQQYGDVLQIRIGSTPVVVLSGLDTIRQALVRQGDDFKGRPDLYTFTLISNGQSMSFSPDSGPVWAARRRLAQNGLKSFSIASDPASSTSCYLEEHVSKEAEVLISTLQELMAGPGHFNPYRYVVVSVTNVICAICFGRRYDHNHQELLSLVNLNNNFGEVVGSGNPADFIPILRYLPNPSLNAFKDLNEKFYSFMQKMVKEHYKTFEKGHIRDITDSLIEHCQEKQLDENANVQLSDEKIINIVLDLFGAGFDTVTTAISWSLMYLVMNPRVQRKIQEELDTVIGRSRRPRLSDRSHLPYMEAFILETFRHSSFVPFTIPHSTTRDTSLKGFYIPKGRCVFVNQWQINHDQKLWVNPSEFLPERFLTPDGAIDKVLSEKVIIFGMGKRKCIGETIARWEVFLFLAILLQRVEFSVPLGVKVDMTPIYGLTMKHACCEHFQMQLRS
CYP1A1, sequence (P04798 whole entry): as above

Drug metabolism [1]: Metabolite_Notdetected
microsomal CLint [2]: 35.1 µL/min/mg
microsomal CLint [3]: 50.7 µL/min/mg
half-life [4]: 1.23 h
solubility kinetic [5]: 1 to 2 µM (≈ 0.337 to 0.675 µg/mL)
Drug metabolism [6]: Metabolite_Notdetected
Drug metabolism [7]: Metabolite_Detected
Drug metabolism [8]: Metabolite_Detected
Drug metabolism [10]: Metabolite_Detected
Activity [11]: Not Active
half-life [12]: ≥ 3 h
Drug metabolism [13]: Metabolite_Notdetected
Activity [14]: Not Active
fraction unbound [15]: 0.01
half-life [16]: 1.68 h
half-life [17]: ≥ 3 h
half-life [18]: ≥ 3 h
Drug metabolism [20]: Metabolite_Detected
fraction unbound [21]: 0.005
Drug metabolism [22]: Metabolite_Notdetected
Drug metabolism [23]: Metabolite_Detected
microsomal CLint [24]: 19 µL/min/mg
Drug metabolism [25]: Metabolite_Notdetected
Drug metabolism [26]: Metabolite_Detected
Drug metabolism [27]: Metabolite_Notdetected
half-life [28]: 2.16 min
Drug metabolism [29]: Metabolite_Detected
Papp [30]: 9.5 ×10⁻⁶ cm/s
half-life [31]: ≥ 3 h
half-life [32]: 2.62 min
pIC50 [33]: 5.27
Activity [34]: Not Active
t1/2 [35]: > 4 h
Activity [36]: inactive
microsomal CLint [37]: 5.06 µL/min/mg
microsomal CLint [39]: 21.4 µL/min/mg
Retention_time [40]: 5.7 min
Drug metabolism [41]: Metabolite_Notdetected
Drug uptake [42]: 38 to 89%
microsomal CLint [43]: 14 µL/min/mg
Activity [44]: Not Active
half-life [45]: ≥ 3 h
Activity [46]: Not Active
half-life [47]: ≥ 3 h
Drug metabolism [49]: Metabolite_Notdetected
SMILES: CCS(=O)(=O)c1ccc2oc(-c3ccc4ccccc4c3)nc2c1 [EZUTROMID]
Activity [9]: Non-Toxic
Activity [19]: Non-Toxic
Activity [38]: Non-Toxic
Activity [48]: Non-Toxic
